How the values were obtained:
[1] = system: Phocaeicola dorei; assay: Antibacterial activity against Bacteroides dorei HM-719 assessed as reduction in microbial growth after 48 hrs by broth microdilution method; format: organism-based
Method in brief: (§1)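 Gut commensal MICs by broth microdilution: a 0.5 McFarland suspension was diluted to ~5 × 10^5 CFU/mL in BHIS broth (Bacteroides) or MRS broth (Lactobacillus). Agents were serially diluted and incubated 48 h at 37°C. MIC was read by visual inspection of growth.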

[2] = Selectivity ratio of MIC for antibacterial activity against Bacteroides dorei HM-719 to antibacterial activity against Clostridioides difficile NR-13435 isolate 9; format: ADME
[3] = system: Lactobacillus crispatus; assay: Antibacterial activity against Lactobacillus crispatus HM-371 assessed as reduction in microbial growth after 48 hrs by broth microdilution method; method in brief: as §1
[4] = Selectivity ratio of MIC for antibacterial activity against Bacteroides fragilis HM-711 to antibacterial activity against Clostridioides difficile NR-32904 P30; format: ADME
[5] = system: Bacteroides fragilis; assay: Antibacterial activity against Bacteroides fragilis HM-709 assessed as reduction in microbial growth after 48 hrs by broth microdilution method; format: organism-based; method in brief: as §1
[6] = system: Enterococcus faecalis; assay: Antimicrobial activity against vancomycin-resistant Enterococcus […] ATCC 51299 assessed as reduction in microbial growth after 48 hrs by CLSI based broth microdilution method; format: functional
Method in brief: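 CLSI broth microdilution: strains were grown aerobically overnight on tryptone soy agar at 37°C. A 0.5 McFarland suspension was diluted to ~5 × 10^5 CFU/mL in cation-adjusted Mueller-Hinton broth (E. coli) or tryptone soy broth (enterococci), and agents were serially diluted.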

[7] = Selectivity ratio of MIC for antibacterial activity against Bacteroides fragilis HM-711 to antibacterial activity against Clostridioides difficile NR-32891 P13; format: ADME
[8] = system: Clostridioides difficile; assay: Potency index, ratio of vancomycin MIC to test compound MIC for antibacterial activity against Clostridioides difficile NR-32895 P19; format: functional
[9] = system: Clostridioides difficile; assay: Potency index, ratio of vancomycin MIC to test compound MIC for antibacterial activity against Clostridioides difficile NR-32883 P2; format: functional
[10] = system: Bacteroides fragilis; assay: Antibacterial activity against Bacteroides fragilis HM-711 assessed as reduction in microbial growth after 48 hrs by broth microdilution method; format: organism-based; method in brief: as §1
[11] = Selectivity ratio of MIC for antibacterial activity against Bacteroides fragilis HM-709 to antibacterial activity against Clostridioides difficile NR-13432 isolate 6; format: ADME
[12] = system: Clostridioides difficile; assay: Antibacterial activity against Clostridioides difficile ATCC 43255 infected in CDI mouse model assessed as survival rate at 50 mg/kg, po for 5 days and measured on day 21 relative to control; format: functional; conditions: ATCC 43255, po, 504 h, time 21 day
[13] = system: Clostridioides difficile; assay: Antimicrobial activity against Clostridioides difficile ATCC 43255 assessed as drug resistance by measuring frequency of mutation at 20 times of MIC after 48 hrs; format: functional
[14] = system: Clostridioides difficile; assay: Antimicrobial activity against Clostridioides difficile NR-13432 isolate 6 assessed as reduction in microbial growth after 48 hrs by broth microdilution method; format: functional
Method in brief: (§2)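 Broth microdilution: a 0.5 McFarland suspension was diluted in brain heart infusion supplemented (BHIS) broth to ~5 × 10^5 CFU/mL. Agents were serially diluted and plates incubated anaerobically at 37°C for 48 h.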

[15] = system: Caco-2; assay: Cytotoxicity against human Caco-2 cells assessed as reduction in cell viability at >64 ug/ml after 2 hrs by MTS assay; format: cell-based; conditions: caco-2, 2 h, dose >64 µg/ml
Method in brief: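 Caco-2 cells were exposed to compound for 2 h, then to MTS reagent for 4 h, and absorbance was read at 490 nm. Testing was in triplicate, and viability was expressed as percent of DMSO-treated cells.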

[16] = system: Clostridioides difficile; assay: Potency index, ratio of vancomycin MIC to test compound MIC for antibacterial activity against Clostridioides difficile NR-13432 isolate 6; format: functional
[17] = Selectivity ratio of MIC for antibacterial activity against Bacteroides dorei HM-719 to antibacterial activity against Clostridioides difficile NR-32895 P19; format: ADME
[18] = Selectivity ratio of MIC for antibacterial activity against Bacteroides dorei HM-719 to antibacterial activity against Clostridioides difficile ATCC 43255; format: ADME
[19] = system: Clostridioides difficile; assay: Potency index, ratio of vancomycin MIC to test compound MIC for antibacterial activity against Clostridioides difficile NR-32904 P30; format: functional
[20] = system: Clostridioides difficile; assay: Antimicrobial activity against Clostridioides difficile NR-13435 isolate 9 assessed as reduction in microbial growth after 48 hrs by broth microdilution method; format: functional; method in brief: as §2
[21] = system: Clostridioides difficile; assay: Antibacterial activity against Clostridioides difficile ATCC 43255 infected in CDI mouse model assessed as survival rate at 50 mg/kg, po for 5 days relative to control; format: functional; conditions: ATCC 43255, po, 120 h, time 5 day
[22] = Apparent permeability across apical to basolateral side in human Caco-2 cells; format: ADME, cell-based
Method in brief: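 Bidirectional Caco-2 monolayer transport was run by a contract lab. Papp = (V_R·C_R,end/Δt)·1/[A·(C_D,mid − C_R,mid)]. Donor mid-point is the mean of the 0-min and end donor concentrations; receiver mid-point is half the end receiver concentration. Concentrations were taken as LC peak areas.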

[23] = system: Clostridioides difficile; assay: Antimicrobial activity against Clostridioides difficile ATCC 43255 assessed as reduction in microbial growth after 48 hrs by broth microdilution method; format: functional; method in brief: as §2
[24] = system: Clostridioides difficile; assay: Antimicrobial activity against Clostridioides difficile NR-32883 P2 assessed as reduction in microbial growth after 48 hrs by broth microdilution method; format: functional; method in brief: as §2
[25] = system: Clostridioides difficile; assay: Potency index, ratio of vancomycin MIC to test compound MIC for antibacterial activity against Clostridioides difficile ATCC 43255; format: functional
[26] = system: Lactobacillus crispatus; assay: Antibacterial activity against Lactobacillus crispatus HM-103 assessed as reduction in microbial growth after 48 hrs by broth microdilution method; method in brief: as §1
[27] = Selectivity ratio of MIC for antibacterial activity against Bacteroides dorei HM-719 to antibacterial activity against Clostridioides difficile NR-32883 P2; format: ADME
[28] = Selectivity ratio of MIC for antibacterial activity against Bacteroides fragilis HM-711 to antibacterial activity against Clostridioides difficile NR-13432 isolate 6; format: ADME
[29] = Selectivity ratio of MIC for antibacterial activity against Bacteroides fragilis HM-709 to antibacterial activity against Clostridioides difficile NR-32883 P2; format: ADME
[30] = Selectivity ratio of MIC for antibacterial activity against Bacteroides fragilis HM-709 to antibacterial activity against Clostridioides difficile ATCC 43255; format: ADME
[31] = system: Lactobacillus gasseri; assay: Antibacterial activity against Lactobacillus gasseri HM-400 assessed as reduction in microbial growth after 48 hrs by broth microdilution method; method in brief: as §1
[32] = Selectivity ratio of MIC for antibacterial activity against Bacteroides dorei HM-719 to antibacterial activity against Clostridioides difficile NR-32891 P13; format: ADME
[33] = Selectivity ratio of MIC for antibacterial activity against Bacteroides fragilis HM-709 to antibacterial activity against Clostridioides difficile NR-32904 P30; format: ADME
[34] = Selectivity ratio of MIC for antibacterial activity against Bacteroides fragilis HM-711 to antibacterial activity against Clostridioides difficile NR-32883 P2; format: ADME
[35] = Selectivity ratio of MIC for antibacterial activity against Bacteroides fragilis HM-711 to antibacterial activity against Clostridioides difficile NR-32895 P19; format: ADME

Work on `O=C(Nc1nnc(-c2cc(Cl)cc(Cl)c2)o1)c1ccc(SC(F)(F)F)cc1` yielded an MIC [1] of 4.6 µM, a Selectivity ratio [2] of 100 and an MIC [3] of 36.8 µM. The Selectivity ratio [4] was 100, the MIC [5] was 2.3 µM and the MIC [6] was 0.14 µM. It also gave a Selectivity ratio [7] of 100, a Ratio [8] of 2.5 and a Ratio [9] of 2.5. The MIC [10] was 4.6 µM, the Selectivity ratio [11] was 100 and the survival at 50 mg/kg [12] was 100%. For the same molecule, the Activity [13] was <1.1 10^-9No_unit, the MIC [14] was 0.07 µM and the Activity [15] was “Non-Toxic”. It also gave a Ratio [16] of 2.5, a Selectivity ratio [17] of 100 and a Selectivity ratio [18] of 100. For the same molecule, the Ratio [19] was 2.5, the MIC [20] was 0.007 µM and the survival at 50 mg/kg [21] was 66.7%. For the same molecule, the Papp [22] was 0.2 10^-6 cm/s, the MIC [23] was 0.04 µM and the MIC [24] was 0.02 µM. It also gave a Ratio [25] of 2.5, an MIC [26] of 36.8 µM and a Selectivity ratio [27] of 100. It also gave a Selectivity ratio [28] of 100, a Selectivity ratio [29] of 100 and a Selectivity ratio [30] of 100. The MIC [31] was 36.8 µM, the Selectivity ratio [32] was 100 and the Selectivity ratio [33] was 100. It also gave a Selectivity ratio [34] of 100 and a Selectivity ratio [35] of 100.

Source: ChEMBL document CHEMBL4665831, “Ultrapotent Inhibitor of Clostridioides difficile Growth, Which Suppresses Recurrence In Vivo” (J Med Chem, 2020)
